Assay results reported in ChEMBL document CHEMBL1153988 (J Med Chem, 2009).

Legend:
Rattus norvegicus = assay: Anticonvulsant activity in po dosed albino Sprague-Dawley rat assessed as protection against scMet-induced seizures; type: functional
Summary of the method: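 Male Sprague-Dawley albino rats (100-150 g) were dosed orally in 0.5% methylcellulose and tested by MES or by sc pentylenetetrazol (2.82% in 0.9% saline). Doses were varied to give 3-4 points between 0% and 100% protection. ED50 and 95% confidence intervals came from probit analysis.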

Mus musculus [1] = assay: Anticonvulsant activity in ip dosed CF1 albino mouse assessed as protection against 44 mA-current-induced seizure by 6Hz psychomotor seizure test; type: functional
Summary of the method: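 In the 6 Hz psychomotor seizure test, male CF no. 1 albino mice (18-25 g) received the compound ip in 0.5% methylcellulose. Stimulation was at 32 or 44 mA. Doses were varied to give 3-4 points between 0% and 100% protection, and ED50 with 95% confidence interval came from probit analysis.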

Mus musculus [2] = assay: Teratogenic effect in SWV mouse assessed as number of litters at 600 mg/kg, ip administered on morning of day 8 of gestation; type: toxicity, organism-based; set-up: dose 600 mg/kg, route intraperitoneal; conditions: in vivo
Summary of the method: (§1)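 Inbred SWV mouse strain, highly susceptible to valproate-induced neural tube defects. Each pregnant dam received a single ip injection on gestation day 8.5. Test compounds spanned 1.8-4.2 mmol/kg, the reference drug was given as its sodium salt, and controls received 25% aqueous Cremophor EL. Groups were compared by Fisher's exact test (p < 0.05).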

Mus musculus [3] = assay: Teratogenic effect in SWV mouse assessed as number of litters at 452 mg/kg, ip administered on morning of day 8 of gestation; type: toxicity, organism-based; set-up: dose 452 mg/kg, route intraperitoneal; conditions: in vivo; summary of the method: as §1
Mus musculus [4] = assay: Teratogenic effect in SWV mouse assessed as number of litters at 301 mg/kg, ip administered on morning of day 8 of gestation; type: toxicity, organism-based; set-up: dose 301 mg/kg, route intraperitoneal; conditions: in vivo; summary of the method: as §1
Mus musculus [5] = assay: Teratogenic effect in SWV mouse assessed as number of implants at 600 mg/kg, ip administered on morning of day 8 of gestation; type: toxicity, organism-based; set-up: dose 600 mg/kg, route intraperitoneal; conditions: in vivo; summary of the method: as §1
Mus musculus [6] = assay: Teratogenic effect in SWV mouse assessed as number of implants at 452 mg/kg, ip administered on morning of day 8 of gestation; type: toxicity, organism-based; set-up: dose 452 mg/kg, route intraperitoneal; conditions: in vivo; summary of the method: as §1
Mus musculus [7] = assay: Teratogenic effect in SWV mouse assessed as number of implants at 301 mg/kg, ip administered on morning of day 8 of gestation; type: toxicity, organism-based; set-up: dose 301 mg/kg, route intraperitoneal; conditions: in vivo; summary of the method: as §1
Mus musculus [8] = assay: Teratogenic effect in SWV mouse assessed as resorptions at 600 mg/kg, ip administered on morning of day 8 of gestation; type: toxicity, organism-based; set-up: dose 600 mg/kg, route intraperitoneal; conditions: in vivo; summary of the method: as §1
Mus musculus [9] = assay: Teratogenic effect in SWV mouse assessed as resorptions at 452 mg/kg, ip administered on morning of day 8 of gestation; type: toxicity, organism-based; set-up: dose 452 mg/kg, route intraperitoneal; conditions: in vivo; summary of the method: as §1
Mus musculus [10] = assay: Teratogenic effect in SWV mouse assessed as resorptions at 301 mg/kg, ip administered on morning of day 8 of gestation; type: toxicity, organism-based; set-up: dose 301 mg/kg, route intraperitoneal; conditions: in vivo; summary of the method: as §1
Mus musculus [11] = assay: Teratogenic effect in SWV mouse assessed as live fetuses at 600 mg/kg, ip administered on morning of day 8 of gestation; type: toxicity, organism-based; set-up: dose 600 mg/kg, route intraperitoneal; conditions: in vivo; summary of the method: as §1
Mus musculus [12] = assay: Teratogenic effect in SWV mouse assessed as live fetuses at 452 mg/kg, ip administered on morning of day 8 of gestation; type: toxicity, organism-based; set-up: dose 452 mg/kg, route intraperitoneal; conditions: in vivo; summary of the method: as §1
Mus musculus [13] = assay: Teratogenic effect in SWV mouse assessed as live fetuses at 301 mg/kg, ip administered on morning of day 8 of gestation; type: toxicity, organism-based; set-up: dose 301 mg/kg, route intraperitoneal; conditions: in vivo; summary of the method: as §1
Mus musculus [14] = assay: Teratogenic effect in SWV mouse assessed as dead fetuses at 600 mg/kg, ip administered on morning of day 8 of gestation; type: toxicity, organism-based; set-up: dose 600 mg/kg, route intraperitoneal; conditions: in vivo
Mus musculus [15] = assay: Teratogenic effect in SWV mouse assessed as dead fetuses at 452 mg/kg, ip administered on morning of day 8 of gestation; type: toxicity, organism-based; set-up: dose 452 mg/kg, route intraperitoneal; conditions: in vivo
Mus musculus [16] = assay: Teratogenic effect in SWV mouse assessed as dead fetuses at 301 mg/kg, ip administered on morning of day 8 of gestation; type: toxicity, organism-based; set-up: dose 301 mg/kg, route intraperitoneal; conditions: in vivo
Mus musculus [17] = assay: Teratogenic effect in VPA-induced SWV mouse assessed as fetuses with neural tube deffects at 301 mg/kg, ip administered on morning of day 8 of gestation; type: toxicity, organism-based; set-up: dose 301 mg/kg, route intraperitoneal; conditions: in vivo; summary of the method: as §1
Mus musculus [18] = assay: Anticonvulsant activity in CF1 albino mouse assessed as protection against maximal electroshock-induced seizures at 50 mg/kg, ip after 4 hrs; type: functional, organism-based; set-up: dose 50 mg/kg
Summary of the method: (§2)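 Adult male CF no. 1 albino mice (18-25 g). Test compound suspended in 0.5% methylcellulose and given intraperitoneally at 0.01 mL/g body weight. Maximal electroshock challenge at the stated time. Read-out is the number of animals protected over the number tested; neurotoxicity is scored in parallel.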

Mus musculus [19] = assay: Anticonvulsant activity in CF1 albino mouse assessed as protection against maximal electroshock-induced seizures at 50 mg/kg, ip after 0.5 hrs; type: functional, organism-based; set-up: dose 50 mg/kg; summary of the method: as §2
Mus musculus [20] = assay: Anticonvulsant activity in CF1 albino mouse assessed as protection against scMet-induced seizures at 50 mg/kg, ip after 0.5 hrs; type: functional, organism-based; set-up: dose 50 mg/kg
Summary of the method: (§3)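 Adult male CF no. 1 albino mice (18-25 g) dosed intraperitoneally with compound suspended in 0.5% methylcellulose (0.01 mL/g). Convulsant challenge given subcutaneously as a 0.85% pentylenetetrazol solution in 0.9% saline. Read-out is animals protected over animals tested, with neurotoxicity scored in parallel.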

Mus musculus [21] = assay: Anticonvulsant activity in CF1 albino mouse assessed as protection against scMet-induced seizures at 50 mg/kg, ip after 4 hrs; type: functional, organism-based; set-up: dose 50 mg/kg; summary of the method: as §3
Mus musculus [22] = assay: Neurotoxicity in CF1 albino mouse at 50 mg/kg, ip after 0.5 hrs; type: toxicity, organism-based; set-up: dose 50 mg/kg, route intraperitoneal; conditions: in vivo
Summary of the method: (§4)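 Male CF no. 1 albino mice (18-25 g) received a single ip dose as a suspension in 0.5% methylcellulose. The read-out was the number of animals showing neurotoxicity (minimal motor impairment) over the number tested.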

Mus musculus [23] = assay: Neurotoxicity in CF1 albino mouse at 50 mg/kg, ip after 4 hrs; type: toxicity, organism-based; set-up: dose 50 mg/kg, route intraperitoneal; conditions: in vivo; summary of the method: as §4
Mus musculus [24] = assay: Anticonvulsant activity in CF1 albino mouse assessed as protection against maximal electroshock-induced seizures at 150 mg/kg, ip after 4 hrs; type: functional, organism-based; set-up: dose 150 mg/kg; summary of the method: as §2
Mus musculus [25] = assay: Anticonvulsant activity in CF1 albino mouse assessed as protection against maximal electroshock-induced seizures at 450 mg/kg, ip after 4 hrs; type: functional, organism-based; set-up: dose 450 mg/kg; summary of the method: as §2
Mus musculus [26] = assay: Anticonvulsant activity in CF1 albino mouse assessed as protection against scMet-induced seizures at 150 mg/kg, ip after 0.5 hrs; type: functional, organism-based; set-up: dose 150 mg/kg; summary of the method: as §3
Mus musculus [27] = assay: Anticonvulsant activity in CF1 albino mouse assessed as protection against scMet-induced seizures at 450 mg/kg, ip after 0.5 hrs; type: functional, organism-based; set-up: dose 450 mg/kg; summary of the method: as §3
Mus musculus [28] = assay: Anticonvulsant activity in CF1 albino mouse assessed as protection against scMet-induced seizures at 150 mg/kg, ip after 4 hrs; type: functional, organism-based; set-up: dose 150 mg/kg; summary of the method: as §3
Mus musculus [29] = assay: Anticonvulsant activity in CF1 albino mouse assessed as protection against scMet-induced seizures at 450 mg/kg, ip after 4 hrs; type: functional, organism-based; set-up: dose 450 mg/kg; summary of the method: as §3
Mus musculus [30] = assay: Neurotoxicity in CF1 albino mouse at 150 mg/kg, ip after 0.5 hrs; type: toxicity, organism-based; set-up: dose 150 mg/kg, route intraperitoneal; conditions: in vivo; summary of the method: as §4
Mus musculus [31] = assay: Neurotoxicity in CF1 albino mouse at 450 mg/kg, ip after 0.5 hrs; type: toxicity, organism-based; set-up: dose 450 mg/kg, route intraperitoneal; conditions: in vivo; summary of the method: as §4
Mus musculus [32] = assay: Neurotoxicity in CF1 albino mouse at 150 mg/kg, ip after 4 hrs; type: toxicity, organism-based; set-up: dose 150 mg/kg, route intraperitoneal; conditions: in vivo; summary of the method: as §4
Mus musculus [33] = assay: Neurotoxicity in CF1 albino mouse at 450 mg/kg, ip after 4 hrs; type: toxicity, organism-based; set-up: dose 450 mg/kg, route intraperitoneal; conditions: in vivo; summary of the method: as §4
Mus musculus [34] = assay: Anticonvulsant activity in CF1 albino mouse assessed as protection against maximal electroshock-induced seizures at 150 mg/kg, ip after 0.5 hrs; type: functional, organism-based; set-up: dose 150 mg/kg; summary of the method: as §2
Mus musculus [35] = assay: Anticonvulsant activity in CF1 albino mouse assessed as protection against maximal electroshock-induced seizures at 450 mg/kg, ip after 0.5 hrs; type: functional, organism-based; set-up: dose 450 mg/kg; summary of the method: as §2

Structure (SMILES): CCCC(CCC)C(=O)O [VALPROIC ACID]
- ED50 (Rattus norvegicus): 646 mg/kg
- ED50 (Mus musculus [1]): 310 mg/kg
- Activity (Mus musculus [2]): 13
- Activity (Mus musculus [3]): 13
- Activity (Mus musculus [4]): 12
- Activity (Mus musculus [5]): 131
- Activity (Mus musculus [6]): 160
- Activity (Mus musculus [7]): 154
- Activity (Mus musculus [8]): 7.6%
- Activity (Mus musculus [9]): 11.3%
- Activity (Mus musculus [10]): 11%
- Activity (Mus musculus [11]): 81.7%
- Activity (Mus musculus [12]): 88.1%
- Activity (Mus musculus [13]): 86.4%
- Activity (Mus musculus [14]): 10.7%
- Activity (Mus musculus [15]): 0.6%
- Activity (Mus musculus [16]): 2.6%
- Activity (Mus musculus [17]): 1.5%

Structure (SMILES): CC1(C)C(C)(C)C1(Br)C(=O)O
- Activity (Mus musculus [18]): Non-toxic
- Activity (Mus musculus [19]): Non-toxic
- Activity (Mus musculus [20]): Non-toxic
- Activity (Mus musculus [21]): Non-toxic
- Activity (Mus musculus [22]): Non-toxic
- Activity (Mus musculus [23]): Non-toxic
- Activity (Mus musculus [24]): Non-toxic
- Activity (Mus musculus [25]): Non-toxic
- Activity (Mus musculus [26]): Non-toxic
- Activity (Mus musculus [27]): Non-toxic
- Activity (Mus musculus [28]): Non-toxic
- Activity (Mus musculus [29]): Non-toxic
- Activity (Mus musculus [30]): Non-toxic
- Activity (Mus musculus [31]): Non-toxic
- Activity (Mus musculus [32]): Non-toxic
- Activity (Mus musculus [33]): Non-toxic
- Activity (Mus musculus [34]): Non-toxic
- Activity (Mus musculus [35]): Non-toxic
